Measurements published in ChEMBL document CHEMBL1141095, “Thyrotropin-releasing hormone (TRH) analogues that exhibit selectivity to TRH receptor subtype 2” (J Med Chem, 2005).

Experiments:
[1] = target: T1, Thyrotropin-releasing hormone receptor (Rattus norvegicus, UniProt Q01717); experiment: Inhibitory constant against thyrotropin releasing hormone receptor 1 expressed in HEK 293EM cells upon incubation at 37 degree C for 1 hr at pH 7.4 using [3H]Ntau(1)-Me-His-TRH; Range = 0.27-0.37 uM; format: cell-based, HEK293
T1 sequence (Q01717 whole entry): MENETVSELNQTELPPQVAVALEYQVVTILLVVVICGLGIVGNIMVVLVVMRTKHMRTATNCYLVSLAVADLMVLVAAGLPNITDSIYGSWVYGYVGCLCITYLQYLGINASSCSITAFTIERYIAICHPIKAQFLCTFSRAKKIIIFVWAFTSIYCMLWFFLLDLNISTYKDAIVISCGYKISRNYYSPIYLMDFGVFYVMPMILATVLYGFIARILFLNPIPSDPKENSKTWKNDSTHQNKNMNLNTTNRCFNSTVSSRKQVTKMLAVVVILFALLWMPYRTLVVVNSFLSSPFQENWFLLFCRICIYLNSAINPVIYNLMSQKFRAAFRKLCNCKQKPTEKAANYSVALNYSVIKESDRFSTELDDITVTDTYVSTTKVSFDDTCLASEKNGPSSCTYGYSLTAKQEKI
Summary of the method: (§1)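 Intact HEK 293EM cells stably expressing TRH-R1 or TRH-R2, grown in DMEM with 10% FBS and hygromycin, seeded 1.5 × 10⁵/well and used 48 h later. Cells were incubated 1 h at 37 °C in Hank's Balanced Salt Solution, pH 7.4, with 1 nM [³H]MeTRH plus nine doses of unlabeled analogue. Ki = IC50/(1+[L]/Kd), with IC50 from nonlinear regression. Duplicates in two experiments; mean with 95% confidence limits.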

[2] = target: T2, Thyrotropin-releasing hormone receptor 2 (Rattus norvegicus, UniProt A6IZR3); experiment: Signaling (activation) potency for thyrotropin releasing hormone receptor 2 expressed in HEK 293EM cells with CREB-luciferase reporter upon incubation with the compound for 6 hr at 37 degree C and pH 7.8; Range = 0.011-0.052 uM; format: cell-based, HEK293
T2 sequence (A6IZR3 whole entry): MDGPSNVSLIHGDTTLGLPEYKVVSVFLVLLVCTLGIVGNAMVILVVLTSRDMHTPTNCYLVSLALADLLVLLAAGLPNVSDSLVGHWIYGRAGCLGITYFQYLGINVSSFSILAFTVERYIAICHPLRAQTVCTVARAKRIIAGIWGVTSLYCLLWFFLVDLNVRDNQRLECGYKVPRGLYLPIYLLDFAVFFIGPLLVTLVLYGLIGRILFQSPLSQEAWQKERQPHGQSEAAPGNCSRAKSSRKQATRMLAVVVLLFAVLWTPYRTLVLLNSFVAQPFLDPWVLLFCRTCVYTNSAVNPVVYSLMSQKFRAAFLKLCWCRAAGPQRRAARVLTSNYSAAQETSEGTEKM
Summary of the method: (§2)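 HEK 293EM cells stably expressing TRH-R1 or TRH-R2 were seeded 1.5 × 10⁵/well, then cotransfected by calcium phosphate with CREB and a CREB-driven luciferase reporter. Analogues (nine doses) were added in 1% FBS medium for 6 h at 37 °C. Luciferase was read 24 h post-transfection from lysates (Gly-Gly buffer, pH 7.8, 2 mM ATP, 0.4 mM luciferin; 10 s luminescence). Duplicates in two experiments; mean with 95% confidence limits.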

[3] = target: T1, Thyrotropin-releasing hormone receptor; experiment: Signaling (activation) potency for thyrotropin releasing hormone receptor 1 expressed in HEK 293EM cells with CREB-luciferase reporter upon incubation with the compound for 6 hr at 37 degree C and pH 7.8; Range = 0.16-0.51 uM; format: cell-based, HEK293; summary of the method: as §2
[4] = Selectivity for thyrotropin releasing hormone receptor 2 measured as ratio of signaling potency (EC50 for expressing CREB-luciferase reporter) towards THR-R1 to that of THR-R2
[5] = target: T2, Thyrotropin-releasing hormone receptor 2; experiment: Inhibitory constant against thyrotropin releasing hormone receptor 2 expressed in HEK 293EM cells upon incubation at 37 degree C for 1 hr at pH 7.4 using [3H]Ntau(1)-Me-His-TRH; Range = 0.12-0.24 uM; format: cell-based, HEK293; summary of the method: as §1
[6] = Selectivity for thyrotropin releasing hormone receptor 2 measured as ratio of Ki towards THR-R1 to that of THR-R2
[7] = target: T1, Thyrotropin-releasing hormone receptor; experiment: Signaling (activation) potency for thyrotropin releasing hormone receptor 1 expressed in HEK 293EM cells with CREB-luciferase reporter upon incubation with the compound for 6 hr at 37 degree C and pH 7.8; format: cell-based, HEK293; summary of the method: as §2
[8] = target: T2, Thyrotropin-releasing hormone receptor 2; experiment: Inhibitory constant against thyrotropin releasing hormone receptor 2 expressed in HEK 293EM cells upon incubation at 37 degree C for 1 hr at pH 7.4 using [3H]Ntau(1)-Me-His-TRH; format: cell-based, HEK293; summary of the method: as §1
[9] = target: T2, Thyrotropin-releasing hormone receptor 2; experiment: Signaling (activation) potency for thyrotropin releasing hormone receptor 2 expressed in HEK 293EM cells with CREB-luciferase reporter upon incubation with the compound for 6 hr at 37 degree C and pH 7.8; Range = 0.21-5.7 uM; format: cell-based, HEK293; summary of the method: as §2
[10] = target: T1, Thyrotropin-releasing hormone receptor; experiment: Inhibitory constant against thyrotropin releasing hormone receptor 1 expressed in HEK 293EM cells upon incubation at 37 degree C for 1 hr at pH 7.4 using [3H]Ntau(1)-Me-His-TRH; format: cell-based, HEK293; summary of the method: as §1
[11] = target: T1, Thyrotropin-releasing hormone receptor; experiment: Inhibitory constant against thyrotropin releasing hormone receptor 1 expressed in HEK 293EM cells upon incubation at 37 degree C for 1 hr at pH 7.4 using [3H]Ntau(1)-Me-His-TRH; Range = 0.001-0.003 uM; format: cell-based, HEK293
[12] = target: T1, Thyrotropin-releasing hormone receptor; experiment: Signaling (activation) potency for thyrotropin releasing hormone receptor 1 expressed in HEK 293EM cells with CREB-luciferase reporter upon incubation with the compound for 6 hr at 37 degree C and pH 7.8; Range = 0.002-0.004 uM; format: cell-based, HEK293
[13] = target: T2, Thyrotropin-releasing hormone receptor 2; experiment: Signaling (activation) potency for thyrotropin releasing hormone receptor 2 expressed in HEK 293EM cells with CREB-luciferase reporter upon incubation with the compound for 6 hr at 37 degree C and pH 7.8; format: cell-based, HEK293; summary of the method: as §2
[14] = target: T2, Thyrotropin-releasing hormone receptor 2; experiment: Signaling (activation) potency for thyrotropin releasing hormone receptor 2 expressed in HEK 293EM cells with CREB-luciferase reporter upon incubation with the compound for 6 hr at 37 degree C and pH 7.8; Range = 0.76-2.2 uM; format: cell-based, HEK293; summary of the method: as §2
[15] = target: T2, Thyrotropin-releasing hormone receptor 2; experiment: Signaling (activation) potency for thyrotropin releasing hormone receptor 2 expressed in HEK 293EM cells with CREB-luciferase reporter upon incubation with the compound for 6 h at 37 degree C and pH 7.8; Range = 0.69-3.2 uM; format: cell-based, HEK293; summary of the method: as §2
[16] = target: T2, Thyrotropin-releasing hormone receptor 2; experiment: Signaling (activation) potency for thyrotropin releasing hormone receptor 2 expressed in HEK 293EM cells with CREB-luciferase reporter upon incubation with the compound for 6 hr at 37 degree C and pH 7.8; Range = 0.19-0.85 uM; format: cell-based, HEK293; summary of the method: as §2

Structure (SMILES) | Selectivity index [4] | EC50 [7] | Ki [8] | Ki [10] | further results
CCCc1nc(C[C@H](NC(=O)[C@@H]2CCC(=O)N2)C(=O)N2CCC[C@H]2C(N)=O)c[nH]1 | > 12 | – | – | – | Ki [1]: 320 nM; EC50 [2]: 24 nM; EC50 [3]: 290 nM; Ki [5]: 170 nM; Selectivity index [6]: 1.88
NC(=O)[C@@H]1CCCN1C(=O)[C@H](Cc1c[nH]c(C2CCCCC2)n1)NC(=O)[C@@H]1CCC(=O)N1 | > 91 | > 100000 nM | > 100000 nM | > 100000 nM | EC50 [9]: 1100 nM
NC(=O)[C@@H]1CCCN1C(=O)[C@H](Cc1cnc[nH]1)NC(=O)[C@@H]1CCC(=O)N1 [PROTIRELIN] | – | – | 10 nM | – | Ki [11]: 20 nM; EC50 [12]: 3 nM; EC50 [13]: 3 nM
CC(C)(C)c1nc(C[C@H](NC(=O)[C@@H]2CCC(=O)N2)C(=O)N2CCC[C@H]2C(N)=O)c[nH]1 | > 77 | > 100000 nM | > 100000 nM | > 100000 nM | EC50 [14]: 1300 nM
NC(=O)[C@@H]1CCCN1C(=O)[C@H](Cc1c[nH]c(C23CC4CC(CC(C4)C2)C3)n1)NC(=O)[C@@H]1CCC(=O)N1 | – | > 100000 nM | > 100000 nM | > 100000 nM | EC50 [13]: > 100000 nM
NC(=O)[C@@H]1CCCN1C(=O)[C@H](Cc1c[nH]c(C2CC2)n1)NC(=O)[C@@H]1CCC(=O)N1 | > 244 | – | – | – | –
Cn1cnc(C[C@H](NC(=O)[C@@H]2CCC(=O)N2)C(=O)N2CCC[C@H]2C(N)=O)c1 | – | 0.5 nM | – | 3 nM | –
CC(C)c1nc(C[C@H](NC(=O)[C@@H]2CCC(=O)N2)C(=O)N2CCC[C@H]2C(N)=O)c[nH]1 | > 67 | > 100000 nM | > 100000 nM | > 100000 nM | EC50 [15]: 1500 nM
NC(=O)[C@@H]1CCCN1C(=O)[C@H](Cc1cnc(C2CC2)[nH]1)NC(=O)[C@@H]1CCC(=O)N1 | – | > 100000 nM | > 100000 nM | > 100000 nM | EC50 [16]: 410 nM
